PG9 binder: small molecules binding HIV-1 gp120 antibody PG9; TR-FRET gp120-PG9 antibody binding; inhibition, % at 6.7 µM; actives 0.43% (n = 360,000); in the data active means inhibition above about 8.5%
NR2E3 ag-1: NR2E3 (human) agonism; Q9Y5X4; GST-NR2E3/biotin-RetCOR TR-FRET, 1536-well; inhibition of corepressor binding, % at 4.78 µM; actives 0.12% (n = 320,000);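 active means percent inhibition above the cutoff of mean plus 3 SD of all tested compounds, set per screening campaign, cut at about 20% in these data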;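 further: 0% = DMSO wells and 100% = biotin wells as full block of FRET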
Target sequence (Q9Y5X4 whole entry, looked up): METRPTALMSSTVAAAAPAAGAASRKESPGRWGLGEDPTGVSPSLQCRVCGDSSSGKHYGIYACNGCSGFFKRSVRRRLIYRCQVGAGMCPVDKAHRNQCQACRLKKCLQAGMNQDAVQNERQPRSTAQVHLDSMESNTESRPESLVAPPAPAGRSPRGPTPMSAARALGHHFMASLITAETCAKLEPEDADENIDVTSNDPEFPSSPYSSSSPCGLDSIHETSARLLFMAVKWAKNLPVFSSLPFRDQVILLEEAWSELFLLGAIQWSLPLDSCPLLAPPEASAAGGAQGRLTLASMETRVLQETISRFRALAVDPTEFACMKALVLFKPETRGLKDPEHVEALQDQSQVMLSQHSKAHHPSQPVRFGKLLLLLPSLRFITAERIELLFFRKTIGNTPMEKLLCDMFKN
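Test system – NR2E3–RetCOR corepressor complex · Quantity – NR2E3 fusion 1.35 nM · Buffer or medium – Tris pH 7.5 · Incubation – Compound–protein incubation for 5 h at 4 °C · Technique – TR-FRET, Eu(K)-anti-GST donor, streptavidin-D2 acceptor, ex 340, em 617/671 nm · Evaluation – percent inhibition of 671/617 nm emission ratio versus biotin and DMSO controls · Plate – 1536-well format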
Rev-erbA mod: modulators of human Rev-erb alpha DNA binding; actives 0.79% (n = 370,000); activity, % at 10 µM; P20393; AID 1259318; Rev-erbα–FITC-DNA binding, fluorescence polarization, 90 min;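 active means activity above about 14%, limit read from the data; passing the limit was not always enough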;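 further: 0% = DMSO wells with 35 nM protein and 100% = DMSO wells with 750 nM protein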
NR2E3 ag-2: human photoreceptor-specific nuclear receptor agonism; Q9Y5X4; CHO-S Gal4-NCOR/VP16-NR2E3 two-hybrid, luciferase; inhibition of corepressor binding, % at 3.98 µM; actives 0.35% (n = 360,000);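 active means inhibition above the mean of all tested compounds plus 3 SD, cut at about 70% in these data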;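 further: 0% = DMSO with NR2E3 transfected cells and 100% = cells lacking NR2E3 construct; higher means lower luciferase signal from less NR2E3 corepressor binding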
rCAG binder: binds r(CAG) RNA repeats. actives 1.3% (n = 370,000). inhibition, % at 3 µM. AID 651821. r(CAG) RNA repeat, TO-PRO-1 dye displacement fluorescence;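 active means inhibition above the plate cutoff, the mean of all test compounds on that plate plus 3 SD, cut at about 35% in these data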;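 further: 0% = DMSO alone and 100% = 100 µM mitoxantrone as full dye displacement; higher means more dye released from RNA so lower well fluorescence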
NR2E3 ag conf: NR2E3 agonism confirmed in two-hybrid assay. shares compounds with NR2E3 ag-2. CHO-S mammalian two-hybrid NR2E3-NCOR, luciferase luminescence. inhibition, % at 3.98 µM. actives 51% (n = 2,300). AID 624378;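 active means average inhibition above a cutoff equal to the mean inhibition of all tested compounds plus one SD, cut at about 70% in these data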;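 further: 0% = DMSO in NR2E3 cells and 100% = DMSO in cells lacking NR2E3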
VP16 counter: counter-screen for NR2E3 agonists: GAL4-VP16 reporter inhibitors. CHO-S GAL4-VP16 luciferase reporter, luminescence. actives 29% (n = 2,300). inhibition, % at 3.98 µM. shares compounds with NR2E3 ag-2;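 active means mean inhibition above a cutoff equal to the average over all tested compounds plus one standard deviation, cut at about 70% in these data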;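 further: luciferase from a UAS reporter driven by GAL4-VP16 transactivation; 0% = DMSO with VP16-transfected cells and 100% = DMSO with cells lacking VP16; higher means less reporter light so more repression of VP16 activity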
Numbers without * were called inactive; · = no result given. An excerpt weighted towards active compounds, which were near 2.6% of everything screened.

SMILES | PG9 binder | NR2E3 ag-1 | Rev-erbA mod | NR2E3 ag-2 | rCAG binder | NR2E3 ag conf | VP16 counter
CC(=O)c1ccc2ccccc2c1OC(=O)c1ccncc1 | 1.2 | · | 4.7 | 17.9 | 3.2 | · | ·
CCc1ccc([C@@H]2CC=C(C(=O)O)[C@H](c3ccc(Br)cc3)N2S(=O)(=O)c2ccc(C)cc2)cc1 | 0.4 | · | -14.4 | 2.8 | 6.0 | · | ·
C=CCn1c(SCC(=O)Nc2sccc2C(N)=O)nc2sc(CC)cc2c1=O | 1.4 | 1.8 | -1.7 | 58.9 | 10.1 | 62.1 | 56.5
O=C(CCNS(=O)(=O)c1ccccc1C(F)(F)F)NCCCc1ccccc1 | -0.9 | -2.7 | -2.9 | 8.1 | 0.5 | · | ·
C=CCn1c(O)c(N=NC(=S)Nc2ccccc2F)c2ccccc21 | -1.8 | 4.3 | -6.0 | 86.2* | 13.8 | 22.8 | 32.5
CC1(C)OC(C)(C)C(=N/O)/C1=N\N | 0.2 | · | -4.9 | · | 1.4 | · | ·
CCCCCCCCC[n+]1cccc2c3ccccc3ccc21 | · | 4.4 | · | 82.1* | · | 99.1* | 73.9*
O=C(CSc1n[nH]c(-c2cccnc2)n1)Nc1cccc(Cl)c1 | -0.2 | 6.6 | 6.2 | -7.2 | 4.3 | · | ·
NC(=S)NN=Cc1nccc2c(C(F)(F)C(F)(F)C(F)(F)F)cccc12 | 0.0 | · | 0.4 | 86.8* | 10.0 | -5.6 | 26.1
CC(=O)c1c(C)oc2ccc(NS(=O)(=O)c3ccc(F)cc3C)cc12 | -0.5 | 1.4 | 1.4 | 69.7 | 2.5 | 56.7 | 60.6
OCC1OC(n2ccc3c2ncn2ncnc32)C(O)C1O (stereo not given) | -3.1 | · | 4.7 | 57.5 | 1.3 | 7.5 | 12.6
O=S1(=O)N[C@@H](Cc2ccccc2)COc2cc(NCCCN3CCOCC3)ccc21 | -1.3 | · | 8.1 | · | 2.1 | · | ·
O=C(/C=C/c1ccc2c(c1)OCO2)Nc1nc(-c2ccccc2)cs1 | -2.2 | 1.5 | 2.8 | -24.6 | 17.4 | · | ·
Cc1nc([N+](=O)[O-])cn1CC(Cl)Cn1cc([N+](=O)[O-])nc1C | -2.0 | · | -1.9 | · | 3.2 | · | ·
CC(C)(C)OC(=O)N(CCc1ccccc1)Cc1cccc(OCc2cccc(NC(=O)C3CC3)c2)c1 | 0.7 | · | -1.8 | -8.1 | 7.7 | · | ·
C(=NN=C(NN=Cc1cccs1)NN=Cc1cccs1)c1cccs1 | -2.8 | · | 3.8 | 7.3 | 5.5 | · | ·
COc1cccc(C(=O)Nc2cccc(NC(=O)c3ccccc3Cl)c2)c1 | -0.5 | 0.4 | -1.2 | -23.8 | -4.6 | · | ·
CC1(C(=O)N2CCC(Oc3cccnc3)CC2)CC1 | · | · | 2.5 | · | -0.7 | · | ·
COc1ccccc1CNc1nc(NCc2ccc3occc3c2)c2sccc2n1 | -0.8 | · | -7.4 | 69.0 | 3.5 | 53.5 | 64.2
CC(C)(C)c1ccc(-c2nnc3n2N=C(c2ccc(-c4ccccc4)cc2)CS3)cc1 | · | · | 5.7 | · | 6.2 | · | ·
O=C(O)c1cccc(NC(=O)c2ccccc2)c1 | -1.3 | · | 7.3 | -28.8 | -0.2 | · | ·
Nc1ccc(Oc2ccccc2-c2ccccc2)cc1 | -1.7 | -1.6 | 4.6 | 47.8 | -3.8 | 31.5 | 37.0
O=[N+]([O-])c1cc(CN2CCN(c3ccccc3)CC2)c(O)c2ncccc12 | -6.3 | -1.1 | 4.8 | 83.3* | 1.7 | 74.1* | 20.0
NC(=O)c1cc2ccccc2o/c1=N\NC(=O)c1ccc(F)cc1 | -6.4 | -3.5 | 1.4 | 2.2 | 1.3 | · | ·
CC(C)(C)c1ccc(-c2noc(CCC(N)=O)n2)cc1 | -1.5 | -0.4 | -4.6 | 79.9* | -4.7 | 77.8* | 77.4*
SMILES | PG9 binder | NR2E3 ag-1 | Rev-erbA mod | NR2E3 ag-2 | rCAG binder | NR2E3 ag conf | VP16 counter
N#CC(C#N)=C(Nc1ccc(F)cc1)SCc1cccc(F)c1 | -2.2 | -0.9 | -3.0 | 81.0* | 32.2 | 88.7* | 87.5*
COc1ccc(NC(=O)N(C)C[C@@H]2OCc3cnnn3CCCC(=O)N([C@@H](C)CO)C[C@@H]2C)cc1 | -0.5 | · | 6.7 | · | 3.5 | · | ·
Cc1ccc(NS(=O)(=O)c2ccc(-n3cccn3)cc2)cc1F | -1.4 | -0.6 | -2.1 | 57.3 | 6.6 | 37.4 | 37.0
O=C(N[C@H](C(=O)N1CCC[C@H]1C(=O)NC1CCCC1)c1ccccc1)C1CCCC1 | -0.5 | · | 3.4 | · | -0.8 | · | ·
CCC(=O)Nc1nnc(S(=O)(=O)N(C)Cc2ccco2)s1 | 0.4 | 2.8 | 4.6 | -13.0 | 1.1 | · | ·
CCCCCCCCCCn1c2c(c(=N)c3c1CCC3)CCC2 | -1.0 | 0.9 | -10.1 | 98.6* | 15.1 | 100.0* | 97.2*
N#CCC(=O)Nc1ccc(C(=O)NNC(=O)c2ccccc2-n2cccc2)cc1 | -0.2 | 2.0 | 4.0 | -43.7 | 12.9 | · | ·
CCCCOc1ccc(S(=O)(=O)Nc2cccnc2)cc1 | -1.8 | 3.1 | -1.8 | 94.3* | -0.8 | 90.1* | 74.4*
CC1=C(CC(=O)c2ccccc2)C(=O)c2ccccc2C1=O | -2.3 | -1.8 | 10.4 | 55.1 | 2.9 | -91.3 | -31.2
CCc1ccc(-c2nc(CSCC(=O)NCCCN3CCCC3=O)c(C)o2)cc1 | 1.0 | -0.3 | 5.1 | 71.2* | -6.7 | 89.7* | 63.2
O=C(N[C@@H](CO)[C@H](O)c1ccc([N+](=O)[O-])cc1)C(Cl)Cl | · | · | -4.4 | · | · | · | ·
C=CCn1c(=O)[nH]c2nc3cc(N=CN(C)C)c(C)cc3nc2c1=O | -3.8 | 3.8 | 12.1 | 0.8 | -87.3 | · | ·
Cn1nnnc1Sc1ncnc2scc(-c3ccc(Br)cc3)c12 | -0.5 | · | 5.7 | 49.0 | 5.2 | -25.1 | -22.0
C=CCNC(=S)N/N=C(\C)c1ccc(OC)cc1 | -2.3 | 4.7 | 8.8 | 36.5 | 5.1 | · | ·
CC(=O)C1=C(C)NC(=S)NC1c1ccc(F)cc1 (stereo not given) | 0.5 | · | -1.7 | · | 4.3 | · | ·
CC1=NN(C(N)=S)C(=O)C1N=Nc1ccccc1O (stereo not given) | -3.8 | 8.8 | -1.8 | 19.0 | 0.7 | · | ·
COCCn1c(C)cc(C(=O)CSc2nnnn2C2CCCC2)c1C | 0.0 | 0.6 | -1.2 | 55.9 | 4.4 | 22.1 | -54.1
C=C(C(=O)c1ccccc1)C(NC(C)(C)C)c1ccccc1 (stereo not given) | 1.2 | · | -0.6 | 91.5* | 4.0 | 78.4* | 28.9
Cc1ccc(C)c(NC(=O)CSc2nc(N)c(NC(=O)c3cccs3)c(=O)[nH]2)c1 | -1.3 | · | 7.4 | 9.2 | 2.7 | · | ·
CN(C)c1cccc2c(S(=O)(=O)NCC3CCN(C(=O)C(=O)c4cc5ccccc5o4)CC3)cccc12 | -0.4 | · | -0.7 | · | 9.4 | · | ·
CSC(=S)N/N=C(\C)c1ccc(Br)cc1 | 0.2 | -2.8 | -7.5 | 82.1* | -2.9 | -15.4 | -17.8
